The structures appear in SMILES notation. In brackets after ≈: the same amount, converted by molar mass.

The nature of the first data set: Lipophilicity, logP of the compound. The data set is classed as physicochemical. As to conditions: octanol/water; read-out: logP.
As to `CN(C)C(=O)Cc1ccc2ccn(C)c2c1`, the logP amounted to 1.7.
As for `COC(=O)c1ccc2ccn(C(=O)c3ccccc3)c2c1`, the logP was 4.3.
Still for that read-out and setting: in the case of `c1ccc2cc(CN3CCCCC3)ccc2c1` it was greater than 5.5.
The same measure, in the same setting: in the case of `COC(=O)c1ccc2c(C(=O)c3ccccc3)cc(C(=O)c3ccccc3)c-2cc1` it was 5.5; in that of `COC(=O)c1ccc2c(C(=O)c3ccccc3)cn(C(=O)c3ccccc3)c2c1`, 5.2; in that of `COC(=O)c1ccc2c(c1)c(C(=O)c1ccccc1)cn2C(=O)c1ccccc1`, 5.2.
Take `O=C(NCc1cccnc1)c1ccc2ccc(C(=O)c3ccccc3)c-2cc1`: the logP is 3.
The same measure, in the same setting: in the case of `O=C(Nc1cc2cccccc-2c1)c1cccnc1` it was 2.4; in that of `COC(=O)c1ccc2c(ccn2C(=O)c2ccccc2)c1`, 4.4; in that of `Cn1cc(C(=O)c2ccccc2)c2cc(C(=O)NCc3cccnc3)ccc21`, 2.1.
Turning to `COC(=O)c1ccc2ccc(C(=O)c3ccccc3)c-2cc1`, the logP worked out at 4.7.
On the same count and under the same terms, in the case of `Cn1c(NC(=O)c2cccnc2)cc2ccccc21` it was 1.3.
As for `O=C(Nc1ccc2ccccc2c1)c1cccnc1`, the logP was 2.4.

A short description of a further data set: Metabolic stability in human liver microsomes assessed as hepatic blood flow at 1 uM preincubated with compound followed by NADPH addition by LC-MS/MS analysis. The data set is classed as ADME, Microsome. As to conditions: read-out: QH.
On to `CN(C)C(=O)Cc1ccc2ccn(C)c2c1`, for which the hepatic extraction ratio at 1 µM is less than 0.23.
The same measure, in the same setting: in the case of `c1ccc2cc(CN3CCCCC3)ccc2c1` it was 0.72; in that of `O=C(NCc1cccnc1)c1ccc2ccc(C(=O)c3ccccc3)c-2cc1`, 0.46; in that of `O=C(Nc1cc2cccccc-2c1)c1cccnc1`, 0.71.
The same measure, in the same setting: in the case of `Cn1cc(C(=O)c2ccccc2)c2cc(C(=O)NCc3cccnc3)ccc21` it was less than 0.23.
On to `Cn1c(NC(=O)c2cccnc2)cc2ccccc21`, for which the hepatic extraction ratio at 1 µM amounted to 0.23.
The same measure, in the same setting: in the case of `O=C(Nc1ccc2ccccc2c1)c1cccnc1` it was 0.67.

The next data set can be described thus: Octanol-water partition coefficient, logD of the compound at pH 11 by HPLC analysis. The data set is classed as physicochemical. As to conditions: read-out: logD.
Regarding `CN(C)C(=O)Cc1ccc2ccn(C)c2c1`, the logD was 1.7.
Same read-out and setting: in the case of `COC(=O)c1ccc2ccn(C(=O)c3ccccc3)c2c1` it was 4.3; in that of `c1ccc2cc(CN3CCCCC3)ccc2c1`, greater than 5.5; in that of `COC(=O)c1ccc2c(C(=O)c3ccccc3)cc(C(=O)c3ccccc3)c-2cc1`, 5.5.
As to `COC(=O)c1ccc2c(C(=O)c3ccccc3)cn(C(=O)c3ccccc3)c2c1`, the logD was found to be 5.2.
The same measure, in the same setting: in the case of `COC(=O)c1ccc2c(c1)c(C(=O)c1ccccc1)cn2C(=O)c1ccccc1` it was 5.2.
`O=C(NCc1cccnc1)c1ccc2ccc(C(=O)c3ccccc3)c-2cc1`: the logD was determined as 1.4.
Still for that read-out and setting: in the case of `O=C(Nc1cc2cccccc-2c1)c1cccnc1` it was 1.3; in that of `COC(=O)c1ccc2c(ccn2C(=O)c2ccccc2)c1`, 4.4.
Same read-out and setting: in the case of `Cn1cc(C(=O)c2ccccc2)c2cc(C(=O)NCc3cccnc3)ccc21` it was 0.9; in that of `COC(=O)c1ccc2ccc(C(=O)c3ccccc3)c-2cc1`, 4.7.
Turning to `Cn1c(NC(=O)c2cccnc2)cc2ccccc21`, the logD was -0.1.
On the same count and under the same terms, in the case of `O=C(Nc1ccc2ccccc2c1)c1cccnc1` it was 2.4.

The nature of another data set: Aqueous solubility of the compound at pH 2.2 incubated for 24 hrs under shaking condition by LC-UV analysis. As to conditions: aqueous medium. The data set is classed as physicochemical. The essentials:
(§1)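 The highest concentration tested was 250 μM, so results are capped at that level. Values are reported in µg/ml.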
On to `CN(C)C(=O)Cc1ccc2ccn(C)c2c1`, for which the thermodynamic solubility at 24 h was greater than 54 µg/mL.
Compound `COC(=O)c1ccc2ccn(C(=O)c3ccccc3)c2c1` displayed a thermodynamic solubility at 24 h of less than 1 µg/mL.
Compound `c1ccc2cc(CN3CCCCC3)ccc2c1` yielded a solubility (thermodynamic) at 24 h of 34 µg/mL (≈ 151 µM).
For the compound `COC(=O)c1ccc2c(C(=O)c3ccccc3)cc(C(=O)c3ccccc3)c-2cc1`, the thermodynamic solubility at 24 h is less than 1 µg/mL.
Still for that read-out and setting: in the case of `COC(=O)c1ccc2c(C(=O)c3ccccc3)cn(C(=O)c3ccccc3)c2c1` it was less than 1 µg/mL.
Still for that read-out and setting: in the case of `COC(=O)c1ccc2c(c1)c(C(=O)c1ccccc1)cn2C(=O)c1ccccc1` it was less than 1 µg/mL.
The compound `O=C(NCc1cccnc1)c1ccc2ccc(C(=O)c3ccccc3)c-2cc1` showed a thermodynamic solubility at 24 h of 70 µg/mL (≈ 191 µM).
The same measure, in the same setting: in the case of `O=C(Nc1cc2cccccc-2c1)c1cccnc1` it was 43 µg/mL (≈ 173 µM); in that of `COC(=O)c1ccc2c(ccn2C(=O)c2ccccc2)c1`, less than 1 µg/mL.
The compound `Cn1cc(C(=O)c2ccccc2)c2cc(C(=O)NCc3cccnc3)ccc21` showed a thermodynamic solubility at 24 h of 81 µg/mL (≈ 219 µM).
Compound `COC(=O)c1ccc2ccc(C(=O)c3ccccc3)c-2cc1` had a thermodynamic solubility at 24 h of less than 1 µg/mL.
`Cn1c(NC(=O)c2cccnc2)cc2ccccc21` displayed a thermodynamic solubility at 24 h greater than 59 µg/mL.
On the same count and under the same terms, in the case of `O=C(Nc1ccc2ccccc2c1)c1cccnc1` it was greater than 50 µg/mL.

A further data set is described as follows: Aqueous solubility of the compound at pH 6.8 incubated for 24 hrs under shaking condition by LC-UV analysis. The data set is classed as physicochemical. The settings on record: aqueous medium. The essentials:
as §1
In turn, `CN(C)C(=O)Cc1ccc2ccn(C)c2c1` returned a solubility (thermodynamic) at 24 h greater than 53 µg/mL.
Compound `COC(=O)c1ccc2ccn(C(=O)c3ccccc3)c2c1` returned a solubility (thermodynamic) at 24 h of less than 1 µg/mL.
In turn, `c1ccc2cc(CN3CCCCC3)ccc2c1` gave a solubility (thermodynamic) at 24 h of 27 µg/mL (≈ 120 µM).
The compound `COC(=O)c1ccc2c(C(=O)c3ccccc3)cc(C(=O)c3ccccc3)c-2cc1` registered a solubility (thermodynamic) at 24 h of less than 1 µg/mL.
The same measure, in the same setting: in the case of `COC(=O)c1ccc2c(C(=O)c3ccccc3)cn(C(=O)c3ccccc3)c2c1` it was less than 1 µg/mL; in that of `COC(=O)c1ccc2c(c1)c(C(=O)c1ccccc1)cn2C(=O)c1ccccc1`, less than 1 µg/mL; in that of `O=C(NCc1cccnc1)c1ccc2ccc(C(=O)c3ccccc3)c-2cc1`, less than 1 µg/mL.
Take `O=C(Nc1cc2cccccc-2c1)c1cccnc1`: the solubility (thermodynamic) at 24 h came out at 2 µg/mL (≈ 8.06 µM).
In turn, `COC(=O)c1ccc2c(ccn2C(=O)c2ccccc2)c1` registered a thermodynamic solubility at 24 h of less than 1 µg/mL.
`Cn1cc(C(=O)c2ccccc2)c2cc(C(=O)NCc3cccnc3)ccc21` yielded a solubility (thermodynamic) at 24 h of less than 1 µg/mL.
With `COC(=O)c1ccc2ccc(C(=O)c3ccccc3)c-2cc1`, the thermodynamic solubility at 24 h is less than 1 µg/mL.
The same measure, in the same setting: in the case of `O=C(Nc1ccc2ccccc2c1)c1cccnc1` it was 4 µg/mL (≈ 16.1 µM).

A further data set can be described thus: Aqueous solubility of the compound at pH 4.5 incubated for 24 hrs under shaking condition by LC-UV analysis. The data set is classed as physicochemical. The settings on record: aqueous medium. The method in brief:
as §1
On to `CN(C)C(=O)Cc1ccc2ccn(C)c2c1`, for which the solubility (thermodynamic) at 24 h was greater than 53 µg/mL.
On the same count and under the same terms, in the case of `COC(=O)c1ccc2ccn(C(=O)c3ccccc3)c2c1` it was less than 1 µg/mL; in that of `c1ccc2cc(CN3CCCCC3)ccc2c1`, 30 µg/mL (≈ 133 µM); in that of `COC(=O)c1ccc2c(C(=O)c3ccccc3)cc(C(=O)c3ccccc3)c-2cc1`, less than 1 µg/mL.
Still for that read-out and setting: in the case of `COC(=O)c1ccc2c(C(=O)c3ccccc3)cn(C(=O)c3ccccc3)c2c1` it was less than 1 µg/mL.
Take `COC(=O)c1ccc2c(c1)c(C(=O)c1ccccc1)cn2C(=O)c1ccccc1`: the thermodynamic solubility at 24 h was less than 1 µg/mL.
Same read-out and setting: in the case of `O=C(NCc1cccnc1)c1ccc2ccc(C(=O)c3ccccc3)c-2cc1` it was less than 1 µg/mL; in that of `O=C(Nc1cc2cccccc-2c1)c1cccnc1`, 3 µg/mL (≈ 12.1 µM).
The compound `COC(=O)c1ccc2c(ccn2C(=O)c2ccccc2)c1` yielded a thermodynamic solubility at 24 h of less than 1 µg/mL.
On the same count and under the same terms, in the case of `Cn1cc(C(=O)c2ccccc2)c2cc(C(=O)NCc3cccnc3)ccc21` it was 3 µg/mL (≈ 8.12 µM).
Still for that read-out and setting: in the case of `COC(=O)c1ccc2ccc(C(=O)c3ccccc3)c-2cc1` it was less than 1 µg/mL; in that of `O=C(Nc1ccc2ccccc2c1)c1cccnc1`, 6 µg/mL (≈ 24.2 µM).

A short description of the next data set: Permeability of the compound at pH 7.4 by PAMPA assay. The data set is classed as ADME. As to conditions: read-out: permeability.
Regarding `CN(C)C(=O)Cc1ccc2ccn(C)c2c1`, the Papp amounted to 7.6 ×10⁻⁶ cm/s.
On the same count and under the same terms, in the case of `COC(=O)c1ccc2ccn(C(=O)c3ccccc3)c2c1` it was 0.5 ×10⁻⁶ cm/s; in that of `c1ccc2cc(CN3CCCCC3)ccc2c1`, 4.6 ×10⁻⁶ cm/s.
For `COC(=O)c1ccc2c(C(=O)c3ccccc3)cc(C(=O)c3ccccc3)c-2cc1`, the Papp was 0.3 ×10⁻⁶ cm/s.
With `COC(=O)c1ccc2c(C(=O)c3ccccc3)cn(C(=O)c3ccccc3)c2c1`, the Papp turned out to be 2.1 ×10⁻⁶ cm/s.
Take `COC(=O)c1ccc2c(c1)c(C(=O)c1ccccc1)cn2C(=O)c1ccccc1`: the Papp was 1.3 ×10⁻⁶ cm/s.
In the case of `O=C(NCc1cccnc1)c1ccc2ccc(C(=O)c3ccccc3)c-2cc1`, the Papp amounted to 2.4 ×10⁻⁶ cm/s.
The same measure, in the same setting: in the case of `O=C(Nc1cc2cccccc-2c1)c1cccnc1` it was 4.8 ×10⁻⁶ cm/s.
Same read-out and setting: in the case of `COC(=O)c1ccc2c(ccn2C(=O)c2ccccc2)c1` it was 0.5 ×10⁻⁶ cm/s; in that of `Cn1cc(C(=O)c2ccccc2)c2cc(C(=O)NCc3cccnc3)ccc21`, 1.7 ×10⁻⁶ cm/s.
Same read-out and setting: in the case of `COC(=O)c1ccc2ccc(C(=O)c3ccccc3)c-2cc1` it was 0.1 ×10⁻⁶ cm/s.
Turning to `Cn1c(NC(=O)c2cccnc2)cc2ccccc21`, the Papp was 4.9 ×10⁻⁶ cm/s.

The next data set can be described thus: Octanol-water partition coefficient, logD of the compound at pH 2 by HPLC analysis. The data set is classed as physicochemical. As to conditions: read-out: logD.
Turning to `CN(C)C(=O)Cc1ccc2ccn(C)c2c1`, the logD amounted to 1.9.
Still for that read-out and setting: in the case of `COC(=O)c1ccc2ccn(C(=O)c3ccccc3)c2c1` it was 4.4; in that of `c1ccc2cc(CN3CCCCC3)ccc2c1`, 0.9.
On the same count and under the same terms, in the case of `COC(=O)c1ccc2c(C(=O)c3ccccc3)cc(C(=O)c3ccccc3)c-2cc1` it was 5.6; in that of `COC(=O)c1ccc2c(C(=O)c3ccccc3)cn(C(=O)c3ccccc3)c2c1`, 5.2; in that of `COC(=O)c1ccc2c(c1)c(C(=O)c1ccccc1)cn2C(=O)c1ccccc1`, 5.2.
Still for that read-out and setting: in the case of `O=C(NCc1cccnc1)c1ccc2ccc(C(=O)c3ccccc3)c-2cc1` it was 1.4.
For the compound `O=C(Nc1cc2cccccc-2c1)c1cccnc1`, the logD was found to be 1.3.
Still for that read-out and setting: in the case of `COC(=O)c1ccc2c(ccn2C(=O)c2ccccc2)c1` it was 4.5.
For the compound `Cn1cc(C(=O)c2ccccc2)c2cc(C(=O)NCc3cccnc3)ccc21`, the logD was found to be 0.9.
On the same count and under the same terms, in the case of `COC(=O)c1ccc2ccc(C(=O)c3ccccc3)c-2cc1` it was 4.8.
Same read-out and setting: in the case of `Cn1c(NC(=O)c2cccnc2)cc2ccccc21` it was -0.1; in that of `O=C(Nc1ccc2ccccc2c1)c1cccnc1`, 1.4.
